# According to ChEMBL document CHEMBL4359825, “Synthesis of novel S-linked dihydroartemisinin derivatives and evaluation of their anticancer activity” (Eur J Med Chem, 2019):
# The source made the active and inactive calls. The calls are words filed in the database; no cut-off is given here.
# Legend:
# [1] = tested on: PC-3; assay: Induction of apoptosis in human PC3 cells assessed as cell shrinkage at 3 to 10 uM after 72 hrs by phase contrast microscopy; format: functional, cell-based
# In short: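 PC-3 cells in exponential growth exposed to 3 or 10 μM for 72 h, washed gently with PBS, and apoptotic morphology recorded by phase-contrast microscopy.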
# [2] = tested on: PC-3; assay: Induction of cell death in human PC3 cells at 3 uM measured after 72 hrs by propidium iodide staining based flow cytometry analysis (reference value: 0.5 %); format: functional
# In short: (§1)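 PC-3 cells in six-well plates exposed to 3 or 10 μM for 72 h, 0.1% DMSO vehicle as control; cells harvested, PBS-washed, stained with propidium iodide (5 μg/mL) 20 min at 4 °C; percentage dead cells read by flow cytometry; t-test against vehicle.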
# [3] = tested on: PC-3; assay: Downregulation of Pin1 expression in human PC3 cells at 3 to 10 uM measured after 72 hrs by Western blot analysis; format: functional, cell-based
# In short: (§2)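 Western blot: PC-3 seeded 1.25 × 10^5/well, exposed to 0.1–10 μM for 72 h. Lysed in 2× SDS buffer and sonicated; 20–25 μg protein run on 12% SDS gel, transferred to PVDF, blocked in 5% BSA/TBST. Primary antibodies overnight, secondary 1 h; ECL detection, β-actin loading control.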
# [4] = tested on: PC-3; assay: Antimigratory activity against human PC3 cells assessed as reduction in cell migration at 3 to 10 uM measured upto 24 hrs by scratch wound healing assay; format: functional, cell-based
# In short: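 Wound healing: PC-3 seeded 3 × 10^5/well, grown to a monolayer at 37 °C, 5% CO2. Scratch made with a pipette tip, detached cells washed off, then 3 or 10 μM added.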
# [5] = tested on: PC-3; assay: Antimetastatic activity against human PC3 cells assessed as inhibition of MMP-2 at 3 to 10 uM measured after 48 hrs by gelatin zymography; format: functional, cell-based
# In short: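 PC-3 monolayers scratched, then treated with 3 or 10 μM for 48 h in serum-containing medium, then 24 h in serum-free medium. Conditioned medium run non-reduced on 7.5% SDS-PAGE containing gelatin 4 mg/mL. Gel washed in 2.5% Triton X-100, incubated 24 h at 37 °C in Tris pH 7.5 with CaCl2/ZnCl2, Coomassie stained; lysis seen as clear bands.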
# [6] = tested on: PC-3; assay: Induction of apoptosis in human PC3 cells assessed as decrease in mitochondrial membrane potential at 3 to 10 uM after 48 hrs by JC-1 staining based fluorescence microscopy analysis; format: functional, cell-based
# In short: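 PC-3 cells exposed to 3 or 10 μM for 48 h, then stained with JC-1 (10 μM) for 30 min in the dark. Mitochondrial potential judged by red/green fluorescence under a fluorescence microscope.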
# [7] = target: Peptidyl-prolyl cis-trans isomerase NIMA-interacting 1 (Homo sapiens) (UniProt Q13526); assay: Inhibition of Pin1 in human PC3 cells assessed as downregulation of cyclin D1 measured after 72 hrs by Western blot analysis; format: cell-based
# Sequence of Peptidyl-prolyl cis-trans isomerase NIMA-interacting 1 (Homo sapiens) (Q13526 whole entry): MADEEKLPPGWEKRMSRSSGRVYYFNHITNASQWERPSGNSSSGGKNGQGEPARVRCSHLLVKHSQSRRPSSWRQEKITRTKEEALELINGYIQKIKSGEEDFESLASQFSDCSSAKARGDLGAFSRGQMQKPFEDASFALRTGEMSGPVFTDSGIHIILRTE
# In short: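 PC-3 cells (1.25×10^5 per well) exposed 72 h to 0.1, 0.3, 1, 3 or 10 μM; lysed in 2× SDS buffer, sonicated, BCA-quantified; 20-25 μg protein on 12% SDS gel, PVDF, 5% BSA block, primary antibody overnight, secondary 1 h; ECL detection, β-actin loading control.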
# [8] = tested on: PC-3; assay: Antiproliferative activity against human PC3 cells assessed as reduction in cell viability at 1 to 10 uM incubated for 72 hrs by MTT assay; format: functional, cell-based
# [9] = tested on: PC-3; assay: Induction of apoptosis in human PC3 cells assessed as decrease in pro-caspase-9 level after 72 hrs by Western blot analysis; format: functional, cell-based; in short: as §2
# [10] = tested on: PC-3; assay: Downregulation of Pin1 in human PC3 cells harboring siRNA measured after 72 hrs by Western blot analysis; format: functional, cell-based
# In short: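 PC-3 cells (1.5 × 10^5/well) transfected with Pin1 siRNA (25 nM) using Lipofectamine RNAiMAX in Opti-MEM, alone or with test agent, for 72 h. Pin1 assessed by western blot with β-actin loading control.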
# [11] = tested on: PC-3; assay: Downregulation of E2F1 mRNA expression in human PC3 cells at 3 to 10 uM measured after 72 hrs by TRIzol dye based RT-PCR analysis; format: functional, cell-based
# In short: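 PC-3 (1.25 × 10^5/well) treated 72 h with 3 or 10 μM. Total RNA extracted with TRIzol; cDNA made from 2 μg RNA. SYBR qPCR: 95 °C 10 min, then 40 cycles of 95 °C/60 °C. Expression normalised to GAPDH by 2^-ΔΔCt; three experiments.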
# [12] = tested on: A549; assay: Anticancer activity against human A549 cells assessed as cell viability measured after 72 hrs by MTT assay (reference value: 100 +/- 9.6 %); format: functional; set-up: concentration or dose not given beside the values
# [13] = tested on: PC-3; assay: Antimigratory activity against human PC3 cells assessed as reduction in cell migration at 10 uM measured upto 24 hrs in presence of pan-caspase inhibitor Z-VAD-fmk by scratch wound healing assay; format: functional, cell-based
# In short: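 PC-3 monolayers pretreated 2 h with pan-caspase inhibitor Z-VAD-FMK (10 μM) before scratching and treatment with test agent. Wound closure imaged by phase contrast at 0, 12 and 24 h.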
# [14] = tested on: A-431; assay: Anticancer activity against human A431 cells assessed as cell viability measured after 72 hrs by MTT assay (reference value: 100 +/- 11.7 %); format: functional; set-up: concentration or dose not given beside the values
# [15] = tested on: HeLa; assay: Anticancer activity against human HeLa cells assessed as cell viability measured after 72 hrs by MTT assay (reference value: 100 +/- 11.5 %); format: functional; set-up: concentration or dose not given beside the values
# [16] = tested on: PC-3; assay: Cell cycle arrest in human PC3 cells assessed as accumulation at G2/M phase at 3 uM measured after 48 hrs by RNase/propidium iodide staining based flow cytometry analysis (reference value: 34.95 %); format: functional
# [17] = tested on: PC-3; assay: Induction of cell death in human PC3 cells at 10 uM measured after 72 hrs by propidium iodide staining based flow cytometry analysis (reference value: 0.5 %); format: functional; in short: as §1
# [18] = tested on: PC-3; assay: Induction of apoptosis in human PC3 cells assessed as nuclear condensation at 3 to 10 uM after 72 hrs by Hoechst 33342 staining based fluorescence microscopy; format: functional, cell-based
# In short: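 PC-3 cells treated 72 h with 3 or 10 μM, stained with Hoechst 33342 for 15 min at room temperature in the dark, washed with PBS, and nuclei examined by fluorescence microscopy for condensation.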
# [19] = tested on: PC-3; assay: Cell cycle arrest in human PC3 cells assessed as accumulation at G2/M phase at 10 uM measured after 48 hrs by RNase/propidium iodide staining based flow cytometry analysis (reference value: 34.95 %); format: functional
# [20] = tested on: PC-3; assay: Cell cycle arrest in human PC3 cells assessed as accumulation at G0/G1 phase at 10 uM measured after 48 hrs by RNase/propidium iodide staining based flow cytometry analysis (reference value: 42.59 %); format: functional
# [21] = tested on: PC-3; assay: Cytotoxicity against human PC3 cells assessed as reduction in cell viability at 3 to 10 uM pretreated with NAC for 2 hrs followed by compound addition and measured after 72 hrs by MTT assay; format: functional, cell-based
# In short: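 PC-3 cells in 96-well plates pretreated 2 h with N-acetyl cysteine (20 μM), then exposed to 3 or 10 μM test agent for 72 h. Viability read by MTT as in the standard protocol, absorbance 570 nm, relative to DMSO control. Three separate experiments.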
# [22] = tested on: HepG2; assay: Anticancer activity against human HepG2 cells assessed as cell viability measured after 72 hrs by MTT assay (reference value: 100 +/- 6.5 %); format: functional; set-up: concentration or dose not given beside the values
smiles,measurement,setting,value
COC(=O)Cc1ccc(S[C@@H]2O[C@@H]3O[C@@]4(C)CC[C@H]5[C@H](C)CC[C@@H]([C@H]2C)[C@@]35OO4)cc1,Activity,[1],Active
same,Activity,[2],26.3%
same,Activity,[3],Active
same,Activity,[4],Active
same,inhibition,[5],Dose-dependent effect
same,Activity,[6],Active
same,inhibition,[7],Dose-dependent effect
same,Activity,[8],Active
same,Activity,[9],Dose-dependent effect
same,Activity,[10],Active
same,Activity,[11],Active
same,Activity,[12],68%
same,inhibition,[13],inactive
same,Activity,[14],35%
same,Activity,[15],43%
same,Activity,[16],32.24%
same,Activity,[17],28.9%
same,Activity,[18],Active
same,Activity,[19],32.19%
same,Activity,[20],53.71%
same,Activity,[21],inactive
same,Activity,[22],50%
